Reference: ChEMBL document CHEMBL4316661, “Securinega Alkaloids from the Twigs of Securinega suffruticosa and Their Biological Activities” (J Nat Prod, 2019)

What was measured:
HCT-15 = experiment: Cytotoxicity against human HCT15 cells after 48 hrs by SRB assay; assay type: cell-based; conditions: HCT-15, 48 h
SK-OV-3 = experiment: Cytotoxicity against human SKOV3 cells after 48 hrs by SRB assay; assay type: cell-based; conditions: SK-OV-3, 48 h
[1] = Cytotoxicity against rat C6 cells assessed as cell viability at 20 uM after 24 hrs by MTT assay relative to control; assay type: cell-based; conditions: read-out: Activity
Summary of the method: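 C6 cells treated with 20 μM of each compound. Viability determined by MTT assay and expressed as a percentage. Means ± SD of three independent experiments.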

A549 = experiment: Cytotoxicity against human A549 cells after 48 hrs by SRB assay; assay type: cell-based; conditions: A549, 48 h
C6 = experiment: Neuroprotective activity in rat C6 cells assessed as NGF secretion at 20 uM after 24 hrs by ELISA relative to control; assay type: functional
Summary of the method: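 C6 cells given 20 μM of each compound for 24 h. NGF secreted into the C6-conditioned medium quantified by ELISA, as a percentage of the untreated control (set at 100%). Means ± SD of three independent experiments.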

SK-MEL-2 = experiment: Cytotoxicity against human SK-MEL-2 cells after 48 hrs by SRB assay; assay type: cell-based; conditions: SK-MEL-2, 48 h
BV-2 [2] = experiment: (§1) Cytotoxicity against mouse BV2 cells assessed as cell viability at 20 uM after 24 hrs by MTT assay relative to control; assay type: cell-based; conditions: bv-2, 24 h, 20 µM
Summary of the method: (§2)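 BV-2 microglia exposed to 20 μM of each compound. Viability read by MTT and given as a percentage. Means ± SD of three independent experiments.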

BV-2 [3] = experiment: Antiinflammatory activity in mouse BV2 cells assessed as inhibition of LPS-induced nitrite production after 24 hrs by Griess assay; assay type: functional, cell-based; conditions: BV-2, 24 h
Summary of the method: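 LPS-activated murine microglial BV-2 cells. IC50 taken as the concentration (μM) giving 50% inhibition of NO production. Means of three independent experiments, as means ± SD.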

[4] = as §1; assay type: cell-based, BV-2; conditions: BV2 cells, read-out: Activity; summary of the method: as §2

| Structure (SMILES) | IC50 (HCT-15) | IC50 (SK-OV-3) | viability at 24 h, 20 µM [1] | IC50 (A549) | Activity (C6) | IC50 (SK-MEL-2) | Activity (BV-2 [2]) | IC50 (BV-2 [3]) | viability at 24 h, 20 µM [4] |
| --- | --- | --- | --- | --- | --- | --- | --- | --- | --- |
| O=C1C=C2C=C[C@@H]3C[C@@]2(O1)[C@@H]1CCC(=O)C(=O)N31 | > 10 µM | > 10 µM | 101% | > 10 µM | 172.7% | > 10 µM | – | – | – |
| O=C1C=C2C=C[C@@H]3C[C@@]2(O1)[C@@]1(O)[C@H]2O[C@H]2CCN31 | 1.5 µM | 3.4 µM | – | 6.8 µM | – | 1.9 µM | Toxic | – | – |
| CO[C@H]1CCN2[C@@H]3C=CC4=CC(=O)O[C@]4(C3)[C@@H]2C1 | > 10 µM | > 10 µM | – | > 10 µM | – | > 10 µM | – | 31.5 µM | 88.7% |
| CO[C@H]1CCN2O[C@H]3C=CC[C@@]4(OC(=O)C=C34)[C@@H]2C1 | > 10 µM | > 10 µM | – | > 10 µM | – | > 10 µM | – | – | – |
| O=C1C=C2C=CCC[C@]2(c2ccccn2)O1 | > 10 µM | > 10 µM | – | > 10 µM | – | > 10 µM | – | – | – |
| O=C1C=C2C=C[C@@H]3C[C@@]2(O1)[C@@H]1[C@H]2O[C@H]2CCN31 | > 10 µM | > 10 µM | 101% | > 10 µM | 145.3% | > 10 µM | – | 12.6 µM | 92.8% |
| O=C1C=C2C=C[C@H](O)C[C@@H]2O1 | > 10 µM | > 10 µM | – | > 10 µM | – | > 10 µM | – | – | – |
| O=C1C=C2C=C[C@H]3C[C@]2(O1)[C@H]1CCCCN1O3 | > 10 µM | > 10 µM | – | > 10 µM | – | > 10 µM | – | 12.1 µM | 96.7% |
| O=C1C=C2C=C[C@H](O)C[C@]2(c2ccccn2)O1 | > 10 µM | > 10 µM | – | > 10 µM | – | > 10 µM | – | – | – |
| CO[C@H]1CCN2O[C@]34C=C[C@H](O)C[C@]3(OC(=O)C4)[C@@H]2C1 | > 10 µM | > 10 µM | – | > 10 µM | – | > 10 µM | – | – | – |
| O=C1C=C2C=C[C@H]3C[C@@]2(O1)[C@@H]1C[C@@H](O)CCN1O3 | > 10 µM | > 10 µM | – | > 10 µM | – | > 10 µM | – | – | – |
| CO[C@H]1CCN2[C@@H]3C=CC4=CC(=O)O[C@]4(C3)[C@H]2C1 | > 10 µM | > 10 µM | – | > 10 µM | – | > 10 µM | – | 7.7 µM | 108% |
| COc1cc([C@@H]2c3cc4c(cc3[C@@H](O[C@@H]3O[C@@H]5CO[C@@H](C)O[C@H]5[C@H](O)[C@H]3O)[C@H]3COC(=O)[C@H]23)OCO4)cc(OC)c1O [ETOPOSIDE] | 0.3 µM | 1.8 µM | – | 0.7 µM | – | 0.3 µM | – | – | – |
| CO[C@H]1CCN2O[C@@H]3C=CC4=CC(=O)O[C@]4(C3)[C@@H]2C1 [SECURINEGA AMAMINE D] | > 10 µM | > 10 µM | – | > 10 µM | – | > 10 µM | – | 23.9 µM | 86.5% |
| O=C1C=C2C=C[C@@H]3C[C@@]2(O1)[C@H]1CCCCN31 [SECURININE] | > 10 µM | > 10 µM | 102% | > 10 µM | 141.1% | > 10 µM | – | 1.1 µM | 101% |
| CCCCC/C=C/C(=O)CCc1ccc(O)c(OC)c1 [SHOGAOL] | – | – | 112% | – | 138.7% | – | – | – | – |
| CNC(=N)NCCC[C@H](N)C(=O)O [TILARGININE] | – | – | – | – | – | – | – | – | 99.7% |
